# In ChEMBL document CHEMBL1122735, “Synthesis and activity of novel nitropyrazines for use as hypoxic cell radiosensitizers” (J Med Chem, 1984):
# Key:
# [1] = Compound was evaluated for the acute cytotoxicity chinese hamster lung fibroblast like cells after 2 hr exposure in nitrogen at 22 degree Centigrade; type: cell-based, Cricetulus griseus
# How it was run: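 V79 379A Chinese hamster lung fibroblast-like cells, taken from log-phase suspension culture, allowed to attach to glass dishes in Eagle's MEM + 10% fcs at 37 °C for 2-3 h. Exposed to a range of sensitizer concentrations for 2 h at room temperature (22 °C) under N2 + 5% CO2. Sensitizer then replaced with fresh medium, followed by 7 days at 37 °C in air + 5% CO2 and colony scoring. Value is the concentration giving 75% colony-forming survival.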
# [2] = Compound was evaluated for the chronic aerobic cytotoxicity in chinese hamster lung fibroblast like cells after 7 days exposure in air at 37 degree Centigrade; type: cell-based, Cricetulus griseus; conditions: 168 h
# How it was run: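 V79 379A Chinese hamster lung fibroblast-like cells kept in Eagle's MEM with fcs. Cells plated in Petri dishes and held with a range of sensitizer concentrations for 7 days at 37 °C in air plus 5% CO2, then colonies scored. The concentration reducing colony number to 50% was estimated.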
# [3] = Partition coefficient which was measured in octanol-buffer system at pH 7, 22 degree Centigrade; type: physicochemical; conditions: octanol/water
# How it was run: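 Partition coefficient taken as C(octanol)/C(pH 7 buffer) at 22 °C.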
# [4] = Sensitizer enhancement ratio was reported at 10E-3 mol/dmE-3 concentration.
# How it was run: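 Asynchronous log-phase V79 379A cells, attached to glass dishes, irradiated at room temperature with 250 kVp X-rays (0.5 mm Cu + 0.8 mm Al filter, 3.26 gray min-1) in the presence of sensitizer, triplicate dishes per point; colonies scored. ER = dose for 10^-2 survival without sensitizer divided by dose with sensitizer, or ratio of final linear survival-curve slopes.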
SMILES,Acute toxicity [1],Cytotoxicity [2],Partition coefficient [3],Ratio [4]
COC(=O)c1nc(NCC(O)CO)cnc1[N+](=O)[O-] (stereo not given),> 5 mM,> 500 µM,0.79,1.3
CC(=O)Nc1nc(NC(CO)C(O)CO)c(Cl)nc1[N+](=O)[O-] (stereo not given),> 3.3 mM,400 µM,0.22,1.35
COCC(O)Cn1ccnc1[N+](=O)[O-] (stereo not given) [MISONIDAZOLE],30 mM,1300 µM,0.48,
CC(=O)Nc1nc(N2CCN(C)CC2)c(Cl)nc1[N+](=O)[O-],0.16 mM,25 µM,3.18,1.5
Nc1nc(NCCO)c(Cl)nc1[N+](=O)[O-],> 3 mM,260 µM,1.32,1.22
Nc1nc(NCC(O)CO)c(Cl)nc1[N+](=O)[O-] (stereo not given),> 4 mM,580 µM,0.6,1.25
O=[N+]([O-])c1nccnc1NCC(O)CO (stereo not given),0.7 mM,27 µM,0.32,1.71
CC(=O)Nc1nc(NCC(O)CO)c(Cl)nc1[N+](=O)[O-] (stereo not given),4 mM,96 µM,1.01,1.3
O=[N+]([O-])c1cnc(NC(CO)C(O)CO)cn1 (stereo not given),> 5 mM,650 µM,0.13,1.1
